Among the data in ChEMBL document CHEMBL1821581, “Synthesis, antiproliferative activities and in vitro biological evaluation of novel benzofuransulfonamide derivatives” (Bioorg Med Chem Lett, 2011) are IC50 and Activity values, retold here.

pIC50: −log10 of the molar value.

One experiment has as its system HepG2. Briefly: Antiproliferative activity against human HepG2 cells after 48 hrs by MTT assay. It counts as functional, cell-based. Particulars: HepG2, 48 h. The method, boiled down: (§1)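 Cells seeded at 2000/well, cultured 24 h, then exposed to compounds 48 h. MTT (10 mg/mL stock, 10 µL/well) added for 2.5 h at 37 °C; supernatant removed, DMSO added 15–20 min, absorbance read at 570 nm. IC50 reported as mean of three independent experiments.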

Experiment [1] concerns NCI-H460. The experiment can be described thus: Antiproliferative activity against human NCI-H460 cells after 48 hrs by MTT assay. It counts as functional, cell-based. Particulars: NCI-H460, 48 h. The method, boiled down:
as §1

A further experiment relates to HeLa. The experiment can be described thus: Antiproliferative activity against human HeLa cells after 48 hrs by MTT assay. The format is functional, cell-based. The method, boiled down: as §1
For the next experiment, the system named is PC-3. The experiment can be described thus: Antiproliferative activity against human PC3 cells after 48 hrs by MTT assay. The format is functional, cell-based. Particulars: PC-3, 48 h. The method, boiled down: as §1
In experiment [2] the test system is NCI-H460. The experiment can be described thus: Induction of apoptosis in human NCI-H460 cells at 2.5 uM after 48 hrs using annexin V-FITC and propidium iodine staining by flow cytometric analysis (reference value: 3.82%). The format is functional.
The subject of experiment [3] is NCI-H460. Briefly: Induction of apoptosis in human NCI-H460 cells at 10 uM after 48 hrs using annexin V-FITC and propidium iodine staining by flow cytometric analysis (reference value: 3.82%). It counts as functional.

Regarding `CCOC(=O)c1oc2ccc(S(=O)(=O)Nc3ccc(F)cc3)cc2c1C`, the pIC50 with HepG2 was 5.12; with NCI-H460 [1], 5.38; in the experiment on HeLa, 5.03; in the experiment on PC-3, 5.07. Further, the Activity is 33.88% in the experiment on NCI-H460 [2] and 41.09% with NCI-H460 [3].
Regarding `Cc1c(C(=O)c2ccccc2)oc2ccc(S(=O)(=O)Nc3ccc(F)cc3)cc12`, the negative logarithm of the IC50 (pIC50) was 4.49 in the experiment with HepG2, 4.65 in the experiment with NCI-H460 [1], 4.81 in the experiment on HeLa and 4.66 in the experiment on PC-3.
For `CC(=O)Nc1ccc2oc(C(=O)c3ccccc3)c(C)c2c1`, the pIC50 with HepG2, with NCI-H460 [1], in the experiment with HeLa and in the experiment on PC-3 was under 4.40 in each case.
For the compound `CCOC(=O)c1oc2ccc(NS(=O)(=O)c3ccc(F)cc3)cc2c1C`, the pIC50 in the experiment on HepG2 is 5.25; in the experiment with NCI-H460 [1], 5.05; in the experiment with HeLa, 4.91; in the experiment on PC-3, 4.80.
For `Cc1c(C(=O)c2ccccc2)oc2ccc(NC(=O)c3ccc(F)cc3)cc12` the same measures were 4.51, 4.81, 4.73 and 4.87.
For `Cc1c(C(=O)c2ccccc2)oc2ccc(NS(=O)(=O)c3ccc(F)cc3)cc12`, in that order: 4.62, 4.46, 4.97 and 4.42.
